ChEMBL document CHEMBL3808280, “GroEL/ES inhibitors as potential antibiotics” (Bioorg Med Chem Lett, 2016)

How the values were obtained:
HEK293 = assay: Cytotoxicity against HEK293 cells assessed as reduction in cell viability after 48 hrs by alamar blue assay; format: cell-based; details: Homo sapiens, HEK293, 48 h
E. coli GroEL/ES [1] = molecular target: T1, E. coli GroEL/ES (Escherichia coli, UniProt P0A6F5); assay: (§1) Inhibition of Escherichia coli GroEL/GroES using Escherichia coli GroEL expressed in Escherichia coli DH5alpha cells and Escherichia coli GroES expressed in Escherichia coli BL21(DE3) cells assessed as inhibition of denatured rhodanese refolding by measuring reduction in thiocyanate production incubated for 60 mins by micro plate reader analysis
T1 sequence (P0A6F5 whole entry, looked up): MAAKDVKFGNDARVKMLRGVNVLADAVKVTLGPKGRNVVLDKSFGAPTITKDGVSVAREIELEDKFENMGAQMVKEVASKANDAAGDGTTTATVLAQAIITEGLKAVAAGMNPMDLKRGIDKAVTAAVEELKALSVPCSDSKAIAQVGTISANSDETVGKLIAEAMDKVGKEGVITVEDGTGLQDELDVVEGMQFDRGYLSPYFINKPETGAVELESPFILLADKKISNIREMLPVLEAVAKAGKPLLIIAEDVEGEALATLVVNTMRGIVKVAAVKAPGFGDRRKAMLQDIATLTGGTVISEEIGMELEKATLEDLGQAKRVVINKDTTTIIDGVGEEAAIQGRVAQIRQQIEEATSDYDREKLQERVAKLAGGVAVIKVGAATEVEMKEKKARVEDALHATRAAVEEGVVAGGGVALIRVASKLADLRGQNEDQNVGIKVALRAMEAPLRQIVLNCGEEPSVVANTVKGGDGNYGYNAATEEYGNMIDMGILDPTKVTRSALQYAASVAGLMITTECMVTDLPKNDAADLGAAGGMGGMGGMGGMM
Outline: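 Urea-denatured rhodanese bound to GroEL/GroES in folding buffer containing thiosulfate. After 60 min at 37°C, thiocyanate reaction (KCN, thiosulfate, phosphate) run, then formaldehyde quench and ferric nitrate added. Fe(SCN)3 read at 460 nm after 15 min RT, with protein-free baseline plates.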

Escherichia coli [2] = assay: Antibacterial activity against Escherichia coli SM101 assessed as reduction in bacterial growth incubated for 12 hrs by UV-Vis spectrophotometric analysis; format: functional, organism-based; details: SM101, 12 h
[3] = Cytotoxicity against human THLE3 cells assessed as reduction in cell viability after 48 hrs by alamar blue assay; format: cell-based; details: THLE3, 48 h
E. coli GroEL/ES [4] = molecular target: T1, E. coli GroEL/ES; assay: Inhibition of Escherichia coli GroEL/GroES using Escherichia coli GroEL expressed in Escherichia coli DH5alpha cells and Escherichia coli GroES expressed in Escherichia coli BL21(DE3) cells assessed as reduction in denatured pig heart MDH ATPase activity by malachite green dye based assay
Escherichia coli [5] = assay: Antibacterial activity against acrB-deficient Escherichia coli MC4100 assessed as reduction in bacterial growth incubated for 6 to 8 hrs; format: functional, organism-based
Bacillus subtilis = assay: Antibacterial activity against Bacillus subtilis 168 assessed as reduction in bacterial growth incubated for 6 to 8 hrs; format: functional, organism-based; details: subsp. subtilis str. 168
Pseudomonas aeruginosa = assay: Antibacterial activity against multidrug resistant Pseudomonas aeruginosa NCTC 10332 (ATCC 10145) assessed as reduction in bacterial growth incubated for 6 to 8 hrs; format: functional, organism-based
Outline: (§2)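 Broth proliferation assay. S. aureus and MRSA grown in ATCC Medium 18, other pathogens in Brain Heart Infusion. Stagnant incubation at 37°C under breathable seal. OD600 read at mid-log (6-8 h) and corrected with bacteria-free baseline plates. EC50 by variable-slope nonlinear fit, at least triplicate.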

HSP60/HSP10 [6] = molecular target: T2, HSP60/HSP10 (Homo sapiens, UniProt P10809); assay: Inhibition of human HSP60/HSP10 expressed in Escherichia coli Rosetta2(DE3) cells assessed as inhibition of denatured pig heart MDH refolding by measuring reduction in NADH production incubated for 60 mins by micro plate reader analysis
T2 sequence (P10809 whole entry): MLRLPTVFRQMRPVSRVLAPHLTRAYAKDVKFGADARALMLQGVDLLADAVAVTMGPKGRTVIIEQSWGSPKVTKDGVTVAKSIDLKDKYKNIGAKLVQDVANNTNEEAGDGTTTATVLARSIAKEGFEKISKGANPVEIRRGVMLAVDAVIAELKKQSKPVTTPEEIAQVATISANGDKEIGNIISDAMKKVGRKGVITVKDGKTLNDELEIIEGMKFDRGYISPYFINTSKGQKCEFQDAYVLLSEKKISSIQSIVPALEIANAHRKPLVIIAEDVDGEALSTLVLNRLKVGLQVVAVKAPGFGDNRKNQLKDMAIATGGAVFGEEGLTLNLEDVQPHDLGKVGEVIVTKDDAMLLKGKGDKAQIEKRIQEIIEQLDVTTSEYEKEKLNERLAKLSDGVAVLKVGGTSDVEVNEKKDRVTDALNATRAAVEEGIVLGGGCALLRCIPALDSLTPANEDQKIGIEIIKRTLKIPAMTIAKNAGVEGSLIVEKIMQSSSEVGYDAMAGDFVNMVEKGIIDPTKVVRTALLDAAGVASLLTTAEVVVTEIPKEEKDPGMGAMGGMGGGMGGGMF
T2 sequence (P61604 whole entry, further chain): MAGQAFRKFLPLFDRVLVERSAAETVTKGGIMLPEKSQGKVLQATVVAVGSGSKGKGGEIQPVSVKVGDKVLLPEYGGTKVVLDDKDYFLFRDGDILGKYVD
Outline: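 Pig heart MDH was denatured in guanidine-HCl (dMDH) and complexed with HSP60, then HSP10, in Tris pH 7.4/KCl/MgCl2/DTT buffer. EDTA quench (100 mM final); refolded MDH activity was followed with mesoxalate/NADH at 340 nm.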

[7] = tested on: Klebsiella pneumoniae subsp. pneumoniae; assay: Antibacterial activity against multidrug resistant Klebsiella pneumoniae subsp. pneumoniae NCTC 9633 (ATCC 13883) assessed as reduction in bacterial growth incubated for 6 to 8 hrs; format: functional, organism-based; outline: as §2
Enterococcus faecium = assay: Antibacterial activity against multidrug resistant Enterococcus faecium NCTC 7171 (ATCC 19434) assessed as reduction in bacterial growth incubated for 6 to 8 hrs; format: functional, organism-based; outline: as §2
Enterobacter cloacae = assay: Antibacterial activity against multidrug resistant Enterobacter cloacae subsp. cloacae CDC 442-68 (ATCC 13047) assessed as reduction in bacterial growth incubated for 6 to 8 hrs; format: functional, organism-based; outline: as §2
HSP60/HSP10 [8] = molecular target: T2, HSP60/HSP10; assay: Inhibition of human HSP60/HSP10 expressed in Escherichia coli Rosetta2(DE3) cells assessed as reduction in denatured pig heart MDH ATPase activity by malachite green dye based assay
E. coli GroEL/ES [9] = molecular target: T1, E. coli GroEL/ES; assay: (§3) Inhibition of Escherichia coli GroEL/GroES using Escherichia coli GroEL expressed in Escherichia coli DH5alpha cells and Escherichia coli GroES expressed in Escherichia coli BL21(DE3) cells assessed as reduction in pig heart native refolded MDH-mediated NADH production by micro plate reader analysis
Outline: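 Native MDH counter-screen. GroEL/ES-dMDH refolding run 60 min at 37°C, then EDTA-quenched without compound. IC50 averaged from at least triplicate.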

Staphylococcus aureus [10] = assay: Antibacterial activity against methicillin susceptible Staphylococcus aureus subsp. aureus Seattle 1945 (ATCC 25923) assessed as reduction in bacterial growth incubated for 6 to 8 hrs
E. coli GroEL/ES [11] = molecular target: T1, E. coli GroEL/ES; assay: as §1, with “pig heart MDH” for “rhodanese”, “NADH” for “thiocyanate”
Outline: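 Denatured MDH (guanidine-HCl/DTT, 30 min RT) bound to GroEL with GroES in Tris pH 7.4, KCl, MgCl2, DTT buffer. 60 min at 37°C, EDTA quench to 100 mM. Refolded MDH activity read with mesoxalate/NADH at 340 nm. Log-averaged IC50 from replicates.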

Escherichia coli [12] = assay: Antibacterial activity against Escherichia coli DH5alpha assessed as reduction in bacterial growth incubated for 6 to 8 hrs; format: functional, organism-based; details: DH5[alpha]
Acinetobacter baumannii = assay: Antibacterial activity against multidrug resistant Acinetobacter baumannii 2208 (ATCC 19606) assessed as reduction in bacterial growth incubated for 6 to 8 hrs; format: functional; outline: as §2
Staphylococcus aureus [13] = assay: Antibacterial activity against methicillin resistant Staphylococcus aureus subsp. aureus HPV107 (ATCC BAA-44) assessed as reduction in bacterial growth incubated for 6 to 8 hrs; format: functional, organism-based; outline: as §2
E. coli GroEL/ES [14] = molecular target: T1, E. coli GroEL/ES; assay: as §3, with “in” for “in pig heart”, “rhodanese-mediated thiocyanate” for “MDH-mediated NADH”

SMILES | EC50 (HEK293) [µM] | IC50 (E. coli GroEL/ES [1]) [nM] | EC50 (Escherichia coli [2]) [µM] | EC50 [3] [µM] | IC50 (E. coli GroEL/ES [4]) [µM] | EC50 (Escherichia coli [5]) [µM] | EC50 (Bacillus subtilis) [µM] | EC50 (Pseudomonas aeruginosa) [µM] | IC50 (HSP60/HSP10 [6]) [µM] | EC50 [7] [µM] | EC50 (Enterococcus faecium) [µM] | EC50 (Enterobacter cloacae) [µM] | IC50 (HSP60/HSP10 [8]) [µM] | IC50 (E. coli GroEL/ES [9]) [µM] | EC50 (Staphylococcus aureus [10]) [µM] | IC50 (E. coli GroEL/ES [11]) [µM] | EC50 (Escherichia coli [12]) [µM] | EC50 (Acinetobacter baumannii) [µM] | EC50 (Staphylococcus aureus [13]) [µM] | IC50 (E. coli GroEL/ES [14]) [µM]
CNC(=O)Oc1c(Br)cc2sc(=O)oc2c1Br | > 100 | 890 | > 100 | > 100 | > 250 | > 100 | 43 | > 100 | 1.8 | > 100 | > 100 | > 100 | > 250 | > 62.5 | 45 | 2.6 | > 100 | > 100 | 74 | 5.3
Cc1ccc(S(=O)(=O)Nc2ccc(-c3nc4ccc(NS(=O)(=O)c5ccc(C)cc5)cc4[nH]3)cc2)cc1 | 34 | 30000 | > 100 | 29 | 119 | > 100 | > 100 | > 100 | 89 | > 100 | > 100 | > 100 | 106 | > 62.5 | > 100 | 7.5 | > 100 | > 100 | > 100 | > 100
O=C1/C(=C/c2ccc(O)c(O)c2)SC(=S)N1c1ccc(O)cc1 | 23 | 580 | 27 | 16 | > 250 | 92 | 25 | > 100 | 4.9 | > 100 | 90 | > 100 | > 250 | > 62.5 | 14 | 0.69 | > 100 | 58 | 9.1 | 14
Nc1nnc(SCC(=O)c2ccc(-c3ccccc3)cc2)s1 | > 100 | 79000 | > 100 | > 100 | 107 | > 100 | > 100 | > 100 | > 100 | > 100 | > 100 | > 100 | > 250 | > 62.5 | > 100 | – | > 100 | > 100 | > 100 | –
COC(=O)c1ccc(-c2ccc(/C=C3/SC(=S)NC3=O)o2)cc1 | 44 | 3000 | 7.6 | 41 | > 250 | > 100 | 16 | > 100 | 16 | > 100 | > 100 | > 100 | > 250 | > 62.5 | 13 | 4.8 | > 100 | > 100 | 1.5 | 8.1
O=C(/C=C/c1ccco1)c1ccc(NC(=O)c2cccs2)cc1 | 55 | 2300 | > 100 | 34 | > 250 | > 100 | > 100 | > 100 | 8.2 | > 100 | > 100 | > 100 | > 250 | > 62.5 | > 100 | 3.6 | > 100 | > 100 | 61 | > 100
O=C(/C=C/c1ccc([N+](=O)[O-])cc1)c1ccc(O)c(O)c1 | 12 | 830 | 48 | 9.9 | 216 | > 100 | > 100 | > 100 | 5.2 | > 100 | > 100 | > 100 | > 250 | > 62.5 | 23 | 1.2 | > 100 | > 100 | 40 | 12
O=C(CC1Nc2cccc3cccc(c23)NC1=O)Nc1cccc([N+](=O)[O-])c1 (configuration not stated) | 62 | 11000 | 68 | 61 | 217 | > 100 | 72 | > 100 | > 100 | > 100 | 15 | > 100 | > 250 | > 62.5 | 84 | 42 | > 100 | > 100 | 54 | 10
Nc1ccc(Nc2nc(-c3ccc(O)c(O)c3)cs2)cc1 | 98 | 1700 | 84 | > 100 | > 250 | > 100 | > 100 | > 100 | 10 | > 100 | > 100 | > 100 | > 250 | > 62.5 | > 100 | 2.7 | > 100 | 81 | > 100 | –
O=C(Nc1cc([N+](=O)[O-])ccc1O)c1ccc2c(c1)C(=O)N(Cc1ccccc1)C2=O | > 100 | 28000 | > 100 | > 100 | 187 | > 100 | > 100 | 85 | 38 | > 100 | > 100 | > 100 | > 250 | > 62.5 | > 100 | 24 | > 100 | > 100 | 15 | > 100
O=C(/C=C/c1cccc([N+](=O)[O-])c1)c1ccc(NC(=O)c2ccco2)cc1 | > 100 | 1400 | 76 | > 100 | 80 | > 100 | > 100 | > 100 | 1.6 | > 100 | > 100 | > 100 | > 250 | > 62.5 | > 100 | 0.93 | > 100 | > 100 | > 100 | > 100
